Source: ChEMBL document CHEMBL1687796, “Synthesis and spectrum of the neoglycoside ACHN-490” (2010)
In brackets after ≈: the same amount, converted by molar mass.

How the values were obtained:
[1] = tested on: Klebsiella oxytoca; test: Antibacterial activity against aminoglycoside-resistant Klebsiella oxytoca expressing AAC(3)-2 by broth microdilution method; type: functional
Outline: (§1)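 Clinical aminoglycoside-resistant isolates were each carrying a single aminoglycoside-modifying enzyme. […] MICs were determined by CLSI broth microdilution.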

[2] = tested on: Acinetobacter baumannii; test: Antibacterial activity against aminoglycoside-susceptible Acinetobacter baumannii by broth microdilution method; type: functional
[3] = tested on: Klebsiella aerogenes; test: Antibacterial activity against aminoglycoside-resistant Enterobacter aerogenes expressing AAC(3)-2 by broth microdilution method; type: functional; outline: as §1
[4] = tested on: Escherichia coli; test: Antibacterial activity against aminoglycoside-resistant Escherichia coli expressing ANT(2'')-1 by broth microdilution method; type: functional; outline: as §1
[5] = tested on: Citrobacter freundii; test: Antibacterial activity against aminoglycoside-resistant Citrobacter freundii expressing AAC(6')-1 by broth microdilution method; type: functional; outline: as §1
[6] = tested on: Pseudomonas aeruginosa; test: Antibacterial activity against Pseudomonas aeruginosa expressing mexXY operon by broth microdilution method; type: functional
Outline: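 MICs were measured by broth microdilution following CLSI guidance. The strains formed a 25-strain screening panel with diverse aminoglycoside resistance mechanisms. The panel included Gram-negative and S. aureus strains carrying key aminoglycoside-modifying enzymes, strains with altered permeability or efflux, and an armA ribosomal methyltransferase strain.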

[7] = tested on: Staphylococcus sp.; test: Antibacterial activity against Staphylococcus spp. by broth microdilution method; type: functional
Outline: (§2)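 MICs were determined by CLSI broth microdilution against clinical isolate panels that included aminoglycoside-resistant isolates. […] MIC90 was derived per group and not calculated when n was <10. Imipenem, ceftobiprole, ciprofloxacin and tigecycline MICs were also determined for the resistant isolates.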

[8] = tested on: Pseudomonas aeruginosa; test: Antibacterial activity against aminoglycoside-resistant Pseudomonas aeruginosa expressing AAC(6')-2 by broth microdilution method; type: functional; outline: as §1
[9] = tested on: Escherichia coli; test: Antibacterial activity against aminoglycoside-resistant Escherichia coli expressing AAC(3)-2 by broth microdilution method
[10] = tested on: Enterobacter cloacae; test: Antibacterial activity against aminoglycoside-resistant Enterobacter cloacae expressing ANT(2'')-I by broth microdilution method
[11] = tested on: Citrobacter freundii; test: Antibacterial activity against aminoglycoside-resistant Citrobacter freundii expressing AAC(3)-2 by broth microdilution method; type: functional; outline: as §1
[12] = Antibacterial activity against indole positive Proteae by broth microdilution method; type: functional; outline: as §2
[13] = tested on: Pseudomonas aeruginosa; test: Antibacterial activity against Pseudomonas aeruginosa ATCC 27853 by broth microdilution method; type: functional
[14] = tested on: Acinetobacter baumannii; test: Antibacterial activity against aminoglycoside-resistant Acinetobacter baumannii expressing […] by broth microdilution method; type: functional; outline: as §1
[15] = tested on: Escherichia coli; test: Antibacterial activity against aminoglycoside-resistant Escherichia coli expressing AAC(3)-2 by broth microdilution method; type: functional; outline: as §1
[16] = tested on: Providencia stuartii; test: Antibacterial activity against aminoglycoside-resistant Providencia stuartii expressing AAC(2')-1 by broth microdilution method
[17] = tested on: Proteus mirabilis; test: Antibacterial activity against Proteus mirabilis by broth microdilution method; type: functional; outline: as §2
[18] = tested on: Escherichia coli; test: Antibacterial activity against aminoglycoside-resistant Escherichia coli expressing ANT(2'')-I by broth microdilution method
[19] = tested on: Staphylococcus epidermidis; test: Antibacterial activity against aminoglycoside-resistant Staphylococcus epidermidis expressing APH(3')-3 by broth microdilution method; type: functional
[20] = tested on: Staphylococcus aureus; test: Antibacterial activity against aminoglycoside-resistant Staphylococcus aureus expressing APH(2'') + AAC(6')-1 by broth microdilution method; type: functional; outline: as §1
[21] = tested on: Escherichia coli; test: Antibacterial activity against Escherichia coli by broth microdilution method; type: functional; outline: as §2
[22] = tested on: Escherichia coli; test: Antibacterial activity against aminoglycoside-resistant Escherichia coli expressing ANT(3)-2 by broth microdilution method; type: functional; outline: as §1

NCC[C@H](O)C(=O)N[C@@H]1C[C@H](N)[C@@H](O[C@H]2O[C@H](CN)[C@@H](O)[C@H](O)[C@H]2O)[C@H](O)[C@H]1O[C@H]1O[C@H](CO)[C@@H](O)[C@H](N)[C@H]1O [AMIKACIN]
MIC [1]: 4 µg/mL (≈ 6.83 µM)
MIC [2]: 2 µg/mL (≈ 3.42 µM)
MIC [3]: 4 µg/mL (≈ 6.83 µM)
MIC [4]: 4 µg/mL (≈ 6.83 µM)
MIC [5]: 30 µg/mL (≈ 51.2 µM)
MIC [6]: 4 µg/mL (≈ 6.83 µM)
MIC50 [7]: 16 µg/mL (≈ 27.3 µM)
MIC90 [7]: > 64 µg/mL
MIC [8]: 14 µg/mL (≈ 23.9 µM)
MIC [9]: 4 µg/mL (≈ 6.83 µM)
MIC [10]: 2 µg/mL (≈ 3.42 µM)
MIC [11]: 4 µg/mL (≈ 6.83 µM)
MIC50 [12]: 8 µg/mL (≈ 13.7 µM)
MIC [13]: 2 µg/mL (≈ 3.42 µM)
MIC [14]: 4 µg/mL (≈ 6.83 µM)
MIC [15]: 4 µg/mL (≈ 6.83 µM)
MIC [16]: 8 µg/mL (≈ 13.7 µM)
MIC50 [17]: 8 µg/mL (≈ 13.7 µM)
MIC90 [17]: 64 µg/mL (≈ 109 µM)
MIC [18]: 2 µg/mL (≈ 3.42 µM)
MIC [19]: 4 µg/mL (≈ 6.83 µM)
MIC [20]: 18 µg/mL
MIC50 [21]: 16 µg/mL (≈ 27.3 µM)
MIC90 [21]: 32 µg/mL (≈ 54.6 µM)

CN[C@@H]1[C@@H](O)[C@@H](O[C@@H]2[C@@H](O)[C@H](O[C@H]3OC(CNCCO)=CC[C@H]3N)[C@@H](N)C[C@H]2NC(=O)[C@@H](O)CCN)OC[C@]1(C)O [PLAZOMICIN]
MIC [1]: 1 µg/mL (≈ 1.69 µM)
MIC [2]: 4 µg/mL (≈ 6.75 µM)
MIC [3]: 1 µg/mL (≈ 1.69 µM)
MIC [4]: 1 µg/mL (≈ 1.69 µM)
MIC [5]: 1 µg/mL (≈ 1.69 µM)
MIC [22]: 2 µg/mL (≈ 3.37 µM)
MIC [6]: 8 µg/mL (≈ 13.5 µM)
MIC50 [7]: 1 µg/mL (≈ 1.69 µM)
MIC90 [7]: 2 µg/mL (≈ 3.37 µM)
MIC [8]: 6 µg/mL (≈ 10.1 µM)
MIC [10]: 1 µg/mL (≈ 1.69 µM)
MIC [11]: 1 µg/mL (≈ 1.69 µM)
MIC50 [12]: 8 µg/mL (≈ 13.5 µM)
MIC [13]: 2 µg/mL (≈ 3.37 µM)
MIC [14]: 4 µg/mL (≈ 6.75 µM)
MIC [15]: 1 µg/mL (≈ 1.69 µM)
MIC [16]: > 64 µg/mL
MIC50 [17]: 4 µg/mL (≈ 6.75 µM)
MIC90 [17]: 8 µg/mL (≈ 13.5 µM)
MIC [18]: 1 µg/mL (≈ 1.69 µM)
MIC [19]: 1 µg/mL (≈ 1.69 µM)
MIC [20]: 1 µg/mL
MIC50 [21]: 1 µg/mL (≈ 1.69 µM)
MIC90 [21]: 2 µg/mL (≈ 3.37 µM)
